Experimental data taken from ChEMBL document CHEMBL4311975, “Exploration of the antibiotic potentiating activity of indolglyoxylpolyamines” (Eur J Med Chem, 2019).
In brackets after ≈: the same amount, converted by molar mass.

Legend:
[1] = tested on: Staphylococcus aureus; assay: Antibacterial activity against Staphylococcus aureus ATCC 25923 assessed as growth inhibition incubated for 18 hrs by broth dilution method; type: functional; details: ATCC 25923, 18 h
Outline: (§1)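 Broth microdilution following CA-SFM recommendations. Inoculum was 10^5 CFU in Mueller-Hinton broth with two-fold serial drug dilutions. Plates were incubated 18 h at 37 °C. MIC was the lowest concentration giving complete inhibition of visible growth. Values are means, n = 3.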

[2] = tested on: Pseudomonas aeruginosa; assay: Antibacterial activity against Pseudomonas aeruginosa ATCC 27853 assessed as growth inhibition incubated for 18 hrs by broth dilution method; type: functional; details: ATCC 27853, 18 h; outline: as §1
[3] = tested on: Escherichia coli; assay: Antibacterial activity against Escherichia coli ATCC 25922 assessed as growth inhibition incubated for 18 hrs by broth dilution method; type: functional; details: ATCC 25922, 18 h; outline: as §1
[4] = tested on: Klebsiella pneumoniae; assay: Antibacterial activity against Klebsiella pneumoniae ATCC 700603 assessed as growth inhibition incubated for 18 hrs by resazurin dye based assay; type: functional; details: Klebsiella pneumoniae, 700603, 18 h
Outline: (§2)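 Overnight cultures were diluted 40-fold in MHB and grown 1.5–2 h at 37 °C to mid-log phase. Cells were added at 5×10^5 CFU/mL final to two-fold compound dilutions (0.008–32 μg/mL final), in duplicate, for 18 h at 37 °C. Resazurin (0.001% final) was added for 2 h and MIC read by eye. Means, n = 2.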

[5] = tested on: Acinetobacter baumannii; assay: Antibacterial activity against Acinetobacter baumannii ATCC 19606 assessed as growth inhibition incubated for 18 hrs by resazurin dye based assay; type: functional; details: ATCC 19606 = CIP 70.34 = JCM 6841, 18 h; outline: as §2
[6] = tested on: Candida albicans; assay: Antifungal activity against Candida albicans ATCC 90028 assessed as growth inhibition incubated for 36 hrs by resazurin dye based assay; type: functional; details: ATCC 90028, 36 h
Outline: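 Yeast was grown 3 days on YPD agar at 30 °C. Colonies were suspended and diluted in YNB broth to 2.5×10^3 CFU/mL, then added to two-fold compound dilutions (0.008–32 μg/mL final), in duplicate. Plates stood 36 h at 35 °C without shaking. Means, n = 2.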

[7] = tested on: Cryptococcus neoformans; assay: Antifungal activity against Cryptococcus neoformans ATCC 208821 assessed as growth inhibition incubated for 36 hrs by resazurin dye based assay; type: functional; details: ATCC 208821, 36 h
Outline: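 Cryptococcus was grown 3 days on YPD agar at 30 °C, suspended, and diluted in YNB broth to 2.5×10^3 CFU/mL. Cells were exposed to 0.008–32 μg/mL compound (final), in duplicate, for 36 h at 35 °C without shaking. Resazurin (0.006% final) was added for a further 3 h. MIC was read from absorbance at OD570–600. Means, n = 2.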

[8] = tested on: Pseudomonas aeruginosa; assay: Potentiation of doxycycline-induced antibacterial activity against Pseudomonas aeruginosa ATCC 27853 assessed as concentration required to restore 2 ug/ml doxycycline activity measured after 18 hrs; type: functional
Outline: (§3)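 Inoculum was 5×10^5 CFU in MHB with two-fold serial dilutions of adjuvant plus fixed doxycycline at 2 μg/mL. […] Repeated independently in triplicate.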

[9] = tested on: Pseudomonas aeruginosa; assay: Potentiation of erythromycin-induced antibacterial activity against Pseudomonas aeruginosa ATCC 27853 assessed as concentration required to restore 2 ug/ml erythromycin activity measured after 18 hrs; type: functional
[10] = tested on: Pseudomonas aeruginosa; assay: Potentiation of chloramphenicol-induced antibacterial activity against Pseudomonas aeruginosa ATCC 27853 assessed as concentration required to restore 2 ug/ml chloramphenicol activity measured after 18 hrs; type: functional
[11] = tested on: Pseudomonas aeruginosa; assay: Potentiation of nalidixic acid-induced antibacterial activity against Pseudomonas aeruginosa ATCC 27853 assessed as concentration required to restore 2 ug/ml nalidixic acid activity measured after 18 hrs; type: functional
[12] = tested on: Escherichia coli; assay: Potentiation of doxycycline-induced antibacterial activity against Escherichia coli ATCC 25922 assessed as concentration required to restore 2 ug/ml doxycycline activity measured after 18 hrs; type: functional; outline: as §3
[13] = tested on: Escherichia coli; assay: Potentiation of erythromycin-induced antibacterial activity against Escherichia coli ATCC 25922 assessed as concentration required to restore 2 ug/ml erythromycin activity measured after 18 hrs; type: functional
[14] = tested on: Escherichia coli; assay: Potentiation of chloramphenicol-induced antibacterial activity against Escherichia coli ATCC 25922 assessed as concentration required to restore 2 ug/ml chloramphenicol activity measured after 18 hrs; type: functional
[15] = tested on: Escherichia coli; assay: Potentiation of nalidixic acid-induced antibacterial activity against Escherichia coli ATCC 25922 assessed as concentration required to restore 2 ug/ml nalidixic acid activity measured after 18 hrs; type: functional
[16] = tested on: Klebsiella pneumoniae; assay: Potentiation of doxycycline-induced antibacterial activity against Klebsiella pneumoniae ATCC 13443 assessed as concentration required to restore 2 ug/ml doxycycline activity measured after 18 hrs; type: functional; outline: as §3
[17] = tested on: Klebsiella pneumoniae; assay: Potentiation of erythromycin-induced antibacterial activity against Klebsiella pneumoniae ATCC 13443 assessed as concentration required to restore 2 ug/ml erythromycin activity measured after 18 hrs; type: functional
[18] = tested on: Klebsiella pneumoniae; assay: Potentiation of chloramphenicol-induced antibacterial activity against Klebsiella pneumoniae ATCC 13443 assessed as concentration required to restore 2 ug/ml chloramphenicol activity measured after 18 hrs; type: functional
[19] = tested on: Klebsiella pneumoniae; assay: Potentiation of nalidixic acid-induced antibacterial activity against Klebsiella pneumoniae ATCC 13443 assessed as concentration required to restore 2 ug/ml nalidixic acid activity measured after 18 hrs; type: functional
[20] = tested on: Acinetobacter baumannii; assay: Potentiation of doxycycline-induced antibacterial activity against Acinetobacter baumannii AYE assessed as concentration required to restore 2 ug/ml doxycycline activity measured after 18 hrs; type: functional; outline: as §3
[21] = tested on: Acinetobacter baumannii; assay: Potentiation of erythromycin-induced antibacterial activity against Acinetobacter baumannii AYE assessed as concentration required to restore 2 ug/ml erythromycin activity measured after 18 hrs; type: functional
[22] = tested on: Acinetobacter baumannii; assay: Potentiation of chloramphenicol-induced antibacterial activity against Acinetobacter baumannii AYE assessed as concentration required to restore 2 ug/ml chloramphenicol activity measured after 18 hrs; type: functional
[23] = tested on: Acinetobacter baumannii; assay: Potentiation of nalidixic acid-induced antibacterial activity against Acinetobacter baumannii AYE assessed as concentration required to restore 2 ug/ml nalidixic acid activity measured after 18 hrs; type: functional
[24] = tested on: L6; assay: Cytotoxicity against rat L6 cells measured after 72 hrs by alamar blue assay; type: cell-based; details: L6, 72 h
Outline: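 Rat L6 myoblasts, 4×10^4/well in RPMI 1640 with L-glutamine and 10% FBS, received seven 3-fold dilutions (90 to 0.123 μg/mL) for 72 h. Alamar Blue was added for 2 h and fluorescence read at ex 536/em 588 nm. Podophyllotoxin served as reference. Means, n = 2.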

[25] = Cytotoxicity against human HEK293 cells measured after 20 hrs by resazurin dye based fluorescence assay; type: cell-based
Outline: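 HEK293 cells, 5,000/well in DMEM with 10% FBS, were exposed to compound for 20 h at 37 °C, 5% CO2. Resazurin (100 μM final) was added for 3 h, then fluorescence read at ex 560/em 590. Signal was normalised to tamoxifen (74 μg/mL, 0%) and untreated growth (100%), and CC50 came from dose-response fitting. Top dose 32 μg/mL. Means, n = 2.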

[26] = Hemolytic activity against Sprague-Dawley rat RBC assessed as release of hemoglobin at 50 uM incubated for 1 hr relative to control; type: ADME, cell-based, Erythrocyte; details: red blood cells (erythrocytes), read-out: Activity
Outline: (§4)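 Fresh Sprague-Dawley rat erythrocytes were washed in saline and resuspended at 2% v/v. Cells were incubated with compound in DMSO/PBS for 1 h at 37 °C, then centrifuged at 200 g, and supernatant absorbance read at 540 nm. Results were normalised to DMSO/PBS (0%) and 0.1% Triton X-100 (100%). Single-point testing used 50 μM; HC50 came from 10-point curves. Means of three experiments.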

[27] = tested on: Staphylococcus intermedius; assay: Antibacterial activity against Staphylococcus intermedius 1051997 assessed as growth inhibition incubated for 18 hrs by broth dilution method; type: functional; details: Staphylococcus intermedius, 1051997, 18 h; outline: as §1
[28] = Hemolytic activity against Sprague-Dawley rat RBC assessed as release of hemoglobin incubated for 1 hr; type: ADME, cell-based, Erythrocyte; details: red blood cells (erythrocytes); outline: as §4

MIC [1] [µM]	MIC [2] [µM]	MIC [3] [µM]	MIC [4] [µM]	MIC [5] [µM]	MIC [6] [µM]	MIC [7] [µM]	Compound	Activity [8] [µM]	Activity [9] [µM]	Activity [10] [µM]	Activity [11] [µM]	Activity [12] [µM]	Activity [13] [µM]	Activity [14] [µM]	Activity [15] [µM]	Activity [16] [µM]	Activity [17] [µM]	Activity [18] [µM]	Activity [19] [µM]	Activity [20] [µM]	further results
15 (≈ 9.07 µg/mL)	> 200	> 200	> 38.4	> 38.4	38.4 (≈ 23.2 µg/mL)	> 38.4	COc1cccc2c(C(=O)C(=O)NCCCNCCCCNCCCNC(=O)C(=O)c3c[nH]c4c(OC)cccc34)c[nH]c12	3.75 to 7.5	100	30	60	3.75	>200	>200	>200	>200	>200	>200	>200	15	Activity [21]: >200 µM; Activity [22]: >200 µM; Activity [23]: >200 µM; IC50 [24]: 62 µM; CC50 at 20 h [25]: 27.1 µM; hemolysis at 1 h, 50 µM [26]: 0%
6.25 (≈ 4.39 µg/mL)	100 (≈ 70.2 µg/mL)	100 (≈ 70.2 µg/mL)	> 34	> 34	17.2 (≈ 12.1 µg/mL)	1.1 (≈ 0.773 µg/mL)	O=C(NCCCNCCCCNCCCNC(=O)C(=O)c1c[nH]c2cc(Br)ccc12)C(=O)c1c[nH]c2cc(Br)ccc12	6.25 to 12.5	200	>200	50	6.25	50	>200	>200	6.25	50	200	25	25	MIC [27]: 3.12 µM (≈ 2.2 µg/mL); Activity [21]: 25 µM; Activity [22]: >200 µM; Activity [23]: 200 µM; IC50 [24]: 7.7 µM; hemolysis at 1 h, 50 µM [26]: 91%; HC50 at 1 h [28]: 20 µM
